Compounds with a hit are over-represented: about 2.9% of the library has one in this group of screens.
APOBEC3A inh: blocks human APOBEC3A ssDNA deamination; P31941; recombinant A3A, FAM/TAMRA ssDNA deamination fluorescence; inhibition, % at 20 µM; actives 0.41% (n = 330,000); AID 493011;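 active = at least 40% inhibition at 20 µM here, with at most 30% in a related deaminase screen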
Target sequence (P31941 whole entry, looked up): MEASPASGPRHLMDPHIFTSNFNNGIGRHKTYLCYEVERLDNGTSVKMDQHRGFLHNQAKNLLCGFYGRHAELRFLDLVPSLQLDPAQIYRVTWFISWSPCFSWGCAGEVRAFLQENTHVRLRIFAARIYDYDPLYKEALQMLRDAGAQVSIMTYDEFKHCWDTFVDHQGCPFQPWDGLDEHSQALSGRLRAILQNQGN
HCV NS3 hel inh: blocks Hepatitis C virus NS3 helicase unwinding; NS3 helicase DNA unwinding, Cy5 molecular beacon fluorescence; inhibition, % at 10.9 µM; actives 0.56% (n = 290,000);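 active = inhibition above the mean of all tested compounds plus 3 SD, set per campaign, cut at about 35% in these data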
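System: NS3 helicase fragment of HCV / Schedule: 1 h at 25 °C / Control set: DMSO alone as 0% and 110 µM thioflavine S as 100% / Reagent: Cy5/quencher beacon DNA duplex and ATP to start / Technique: Cy5 fluorescence / Replication: singlicate / Evaluation: % inhibition of end-to-start signal ratio versus controls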
PRMT1 inh: inhibitors of human PRMT1 | inhibition, % at 2.79 µM | Q99873 | actives 1.3% (n = 370,000) | recombinant PRMT1, activity-based probe fluorescence polarization;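 active = inhibition above about 21% made by adding two undisclosed values, limit read from the data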
ABHD5-PLIN5 inh: inhibitors of human ABHD5-perilipin-5 interaction | inhibition, % at 4 µM | AID 602281 | actives 0.78% (n = 360,000) | Q00G26+Q8WTS1 | Split G. princeps luciferase complementation, luminescence, 4 h;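 active = inhibition above the mean inhibition across every tested compound plus 3 SD, cut at about 22% in these data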
A3G deaminase: APOBEC3G (human) deaminase inhibition; Q9HC16; recombinant A3G, ssDNA deamination FAM/TAMRA fluorescence; inhibition, % at 20 µM; actives 0.28% (n = 330,000);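 active = inhibition of at least 40% at 20 µM, with no more than 30% in the related APOBEC3A deaminase screen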
Target sequence (Q9HC16 whole entry, looked up): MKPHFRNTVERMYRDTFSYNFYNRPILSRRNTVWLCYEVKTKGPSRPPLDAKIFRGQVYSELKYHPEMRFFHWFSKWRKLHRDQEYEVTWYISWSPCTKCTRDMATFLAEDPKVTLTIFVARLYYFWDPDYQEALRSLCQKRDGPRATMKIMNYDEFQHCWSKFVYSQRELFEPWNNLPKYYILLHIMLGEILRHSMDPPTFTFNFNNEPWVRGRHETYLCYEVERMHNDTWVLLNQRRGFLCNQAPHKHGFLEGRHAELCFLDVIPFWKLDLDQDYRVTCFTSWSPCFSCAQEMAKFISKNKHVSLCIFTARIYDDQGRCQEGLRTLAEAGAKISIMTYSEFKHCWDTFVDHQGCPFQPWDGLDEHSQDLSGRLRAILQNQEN
core dimer inh: HCV core protein dimerization inhibition | TR-FRET GST/Flag-core106 dimerization, 1536-well | inhibition, % at 5 µM | actives 0.33% (n = 300,000) | AID 1899;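 active = inhibition above the mean of all tested compounds plus 3 SD, set per screening campaign, cut at about 45% in these data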
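Assay system: tagged HCV core106 pair (GST and Flag); medium: KF-containing HEPES buffer, pH 7.45, DTT, CHAPS, BSA; also added: Eu donor and XL665 acceptor anti-tag antibodies; dosing: 5 µM single dose; timing: compound-protein-antibody incubation 4 h at 22.5 °C; signal: TR-FRET 671 and 617 nm emission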
Each line names hits and unclear results; the compound was inactive in the other large screens.

N#C/C(=C\c1cc(O)c(O)c(O)c1)C(N)=O	PRMT1 inh 58.6
Nc1nccc(-c2cccs2)n1	none
Cc1cccc(N(C(=O)c2snc(C(N)=O)c2N)C(C(=O)NCC2CCCO2)c2ccc3ncccc3c2)c1 (stereo not drawn)	none
O=C(Nc1ccc(NC(=S)NC(=O)C(c2ccccc2)c2ccccc2)cc1)c1ccccc1	core dimer inh 57
Cc1cc(C(=O)OCC(=O)c2ccc(Cl)c([N+](=O)[O-])c2)c2cccc(C)c2n1	core dimer inh 46
C[C@H]1CN(CCc2ccccc2)C(=O)[C@@H]1CC(=O)Nc1ccc(Br)cc1	none (no result: APOBEC3A inh, HCV NS3 hel inh, A3G deaminase, core dimer inh)
CCC(C)n1c(-c2cccc(S(=O)(=O)N(CC)CC)c2)n[nH]c1=S (stereo not drawn)	none
CCCCCCC1CC(CCc2nc(=S)[nH][nH]2)C(=O)O1 (stereo not drawn)	none
CN1c2ccccc2C(O)=C(C(=O)Nc2ccccc2)S1(=O)=O	none
CCOC(=O)c1c(NC(=O)C2C3CCC(O3)C2C(=O)O)sc2c1CCC(CC)C2 (stereo not drawn)	none
Cc1noc(/C=C/c2ccco2)c1S(=O)(=O)N1CCC(C(=O)N2CCc3ccccc3C2)CC1	ABHD5-PLIN5 inh 22, core dimer inh 48 (no result: PRMT1 inh)
O=C(CSc1ccccn1)Nc1nonc1[N+](=O)[O-]	PRMT1 inh 29
COC(=O)[C@]12C[C@H](CC(=O)N3CCN(C(=O)c4ccco4)CC3)C(=O)N(CCc3ccc(OC)c(OC)c3)C1=C[C@H](C(C)(C)C)O[C@@H]2C	none (no result: APOBEC3A inh, HCV NS3 hel inh, ABHD5-PLIN5 inh, A3G deaminase, core dimer inh)
COc1ccc(CCNC(=O)CSC(=O)c2ccccc2)cc1OC	PRMT1 inh 22
CC(C)(C)c1cccc(N/C(=C\C(=O)c2ccccc2)c2ccccc2)c1	none (no result: APOBEC3A inh, HCV NS3 hel inh, ABHD5-PLIN5 inh, A3G deaminase, core dimer inh)
CN(C)CCCN(C(=O)c1ccc(S(=O)(=O)N2CCc3ccccc32)cc1)c1nc2ccc(Cl)cc2s1	PRMT1 inh 27
O=S(=O)(c1ccc2c(c1)C(=NO)c1cc(S(=O)(=O)N3CCCCC3)ccc1-2)N1CCCCC1	core dimer inh 48
COc1ccc(C(=O)C2CCCN(C/C=C/c3ccccc3OC)C2)c(OC)c1 (stereo not drawn)	none
COc1ccccc1C1=NNC(=Nc2cccc(S(=O)(=O)N(C)C)c2)SC1	PRMT1 inh 22
N#Cc1c(N)sc2c1CCCCCC2	PRMT1 inh 21
O=C(CSc1nnc(C2COc3ccccc3O2)o1)N1CCCC1 (stereo not drawn)	PRMT1 inh 23
CCC(C)(C)n1nnnc1C(c1cc2cc(OC)ccc2[nH]c1=O)N1CCc2ccccc21 (stereo not drawn)	none
CC(=O)NC1Sc2ccccc2N=C1c1ccccc1 (stereo not drawn)	PRMT1 inh 26
COC(=O)[C@@]1(Cc2ccccc2)[C@@H]2C(=CC(=O)[C@H]2CC(=O)C(=O)N(C)C)CN1C(=O)c1ccccc1	ABHD5-PLIN5 inh 31 (no result: PRMT1 inh)
Cc1cc(/C=C2/C(=N)N3C(=NC2=O)SN=C3S(C)(=O)=O)c(C)n1-c1ccc(F)cc1	none
C[C@@H]1CN([C@@H](C)CO)C(=O)CCCn2nncc2CO[C@H]1CN(C)C(=O)Nc1cccc(Oc2ccccn2)c1	none (no result: APOBEC3A inh, HCV NS3 hel inh, A3G deaminase, core dimer inh)
Cc1ccc(/C=N/NC(=O)NC2CCCCC2)o1	none
Cc1cc(N=Nc2ccccc2)c(NCC(O)C(O)C(O)CO)cc1C (stereo not drawn)	ABHD5-PLIN5 inh 22.0
C[C@H]1CNC(=O)c2c(C(=O)N(C)Cc3ccccc3)ncn21	none (no result: APOBEC3A inh, HCV NS3 hel inh, ABHD5-PLIN5 inh, A3G deaminase, core dimer inh)
Cc1ccc(N2C(=O)C3C(C2=O)C(C(=O)c2ccc(Cl)cc2)N2CCCC32)cc1 (stereo not drawn)	core dimer inh 62
COc1ccc(-c2csc(C(O)c3ccc(F)c(OC)c3)n2)cn1 (stereo not drawn)	none (no result: APOBEC3A inh, HCV NS3 hel inh, A3G deaminase, core dimer inh)
Cc1ccc(NC(=O)CSc2ccc(-c3ccccn3)nn2)c(C)c1	none
CCCN1C(=O)c2n[nH]c(C)c2C1c1ccc(Br)cc1 (stereo not drawn)	none (no result: APOBEC3A inh, HCV NS3 hel inh, ABHD5-PLIN5 inh, A3G deaminase, core dimer inh)
CCCCOc1ccc(C(=O)NC2CCCCN(Cc3cccc(C(F)(F)F)c3)C2=O)cc1 (stereo not drawn)	none (no result: APOBEC3A inh, HCV NS3 hel inh, ABHD5-PLIN5 inh, A3G deaminase, core dimer inh)
N#Cc1c(NC(=O)COC(=O)C2CC3C=CC2C3)oc(-c2ccccc2)c1-c1ccccc1 (stereo not drawn)	core dimer inh 69
O=S1(=O)N[C@H](c2ccccc2)COc2cc(Br)ccc21	none (no result: APOBEC3A inh, HCV NS3 hel inh, ABHD5-PLIN5 inh, A3G deaminase, core dimer inh)
CCC(=O)N1CCc2cc(S(=O)(=O)N3CCN(c4ccccc4)CC3)ccc21	none
COc1ccccc1CNC(=O)C[C@H]1CC[C@@H]2[C@H](COC[C@H](O)CN2Cc2ccc3c(c2)OCO3)O1	none (no result: APOBEC3A inh, HCV NS3 hel inh, A3G deaminase, core dimer inh)
CN(/N=C/c1ccc(-c2ccc([N+](=O)[O-])cc2)o1)c1ccccc1	core dimer inh 55
COc1ccccc1C(CNC(=O)c1cccc(S(=O)(=O)N2CCCc3ccccc32)c1)N(C)C (stereo not drawn)	none (no result: APOBEC3A inh, HCV NS3 hel inh, A3G deaminase, core dimer inh)
Cc1ccc(OCC(=O)Nc2oc(-c3ccccc3)c(-c3ccccc3)c2C#N)cc1	core dimer inh 47
CCOC(=O)N1CCC(NC(=O)c2cccc3c2C(=O)N(c2ccc(OC)cc2)C3)CC1	core dimer inh 59.4

Source: PubChem BioAssay
